“And” between values parts separate entries of the source, which are not always exact repeats. Equal entries are not always repeated.
Tests used:
[1] = system: Fibroblast; test: Multiplex assay against human fibroblast; assay type: toxicity, cell-based; conditions: number of replicates 2
How it was run: (§1)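 Tubulin, mitochondrial-mass and membrane-permeability phenotypes are per cents of healthy-nucleus cells. Cells were gated by CellPathfinder machine learning into Hoechst high-intensity objects or normal cells, normal cells into healthy, pyknosed or fragmented nuclei, and pyknosed cells into mitotic or apoptotic. Before that, live cells stained at seeding with Hoechst33342, BioTracker Green Microtubule Cytoskeleton Dye, MitoTracker Red and Annexin V Alexa Fluor 680 were imaged on a CQ1 microscope at 37°C and 5% CO2 after compound addition.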

[2] = system: HEK-293T; test: Multiplex assay against HEK293T; assay type: toxicity, cell-based; conditions: human, number of replicates 2; how it was run: as §1
[3] = 12 h, 1 µM, compound concentration 1 uM
[4] = 12 h, 10 µM, compound concentration 10 uM
[5] = 24 h, 1 µM, compound concentration 1 uM
[6] = 24 h, 10 µM, compound concentration 10 uM
[7] = 48 h, 1 µM, compound concentration 1 uM
[8] = 48 h, 10 µM, compound concentration 10 uM

O=S(=O)(c1ccccc1)N(CC(F)(F)F)c1ccc(C(O)(C(F)(F)F)C(F)(F)F)cc1 [T091317] was tested, and the “Population Apoptotic (%)” value [1, 3] was 45% and 27%, the “Population Fragmented Nuclei (%)” value [1, 3] was 13% and 11% and the “Population Healthy Nuclei (%)” value [1, 3] was 60% and 68%. For the same molecule, the “Population Hoechst High Intensity Objects (%)” value [1, 3] was 0%, the “Population Membrane Permeable-Phenotype (%)” value [1, 3] was 8% and 10% and the “Population Mitochondria Different-Phenotype (%)” value [1, 3] was 1%. For the same molecule, the “Population Mitotic Cells (%)” value [1, 3] was 54% and 72%, the “Population Normal (%)” value [1, 3] was 100% and the “Population Pyknosed Nuclei (%)” value [1, 3] was 25% and 20%. For the same molecule, the “Population Tubulin-Different-Phenotype (%)” value [1, 3] was 28% and 21%, the “Total Cell Count” value [1, 3] was 135 and 214 and the “Population Apoptotic (%)” value [1, 4] was 33% and 30%. The “Population Fragmented Nuclei (%)” value [1, 4] was 14% and 12%, the “Population Healthy Nuclei (%)” value [1, 4] was 58% and 67% and the “Population Hoechst High Intensity Objects (%)” value [1, 4] was 0%. For the same molecule, the “Population Membrane Permeable-Phenotype (%)” value [1, 4] was 6% and 8%, the “Population Mitochondria Different-Phenotype (%)” value [1, 4] was 1% and 4% and the “Population Mitotic Cells (%)” value [1, 4] was 66% and 69%. The “Population Normal (%)” value [1, 4] was 99% and 100%, the “Population Pyknosed Nuclei (%)” value [1, 4] was 28% and 19% and the “Population Tubulin-Different-Phenotype (%)” value [1, 4] was 40% and 34%. For the same molecule, the “Total Cell Count” value [1, 4] was 151 and 132, the “Population Apoptotic (%)” value [1, 5] was 50% and 52% and the “Population Fragmented Nuclei (%)” value [1, 5] was 15% and 10%. The “Population Healthy Nuclei (%)” value [1, 5] was 54% and 57%, the “Population Hoechst High Intensity Objects (%)” value [1, 5] was 0% and the “Population Membrane Permeable-Phenotype (%)” value [1, 5] was 7% and 15%. For the same molecule, the “Population Mitochondria Different-Phenotype (%)” value [1, 5] was 5% and 0%, the “Population Mitotic Cells (%)” value [1, 5] was 50% and 47% and the “Population Normal (%)” value [1, 5] was 100%. The “Population Pyknosed Nuclei (%)” value [1, 5] was 29% and 31%, the “Population Tubulin-Different-Phenotype (%)” value [1, 5] was 28% and 24% and the “Total Cell Count” value [1, 5] was 128 and 204. For the same molecule, the “Population Apoptotic (%)” value [1, 6] was 63% and 37%, the “Population Fragmented Nuclei (%)” value [1, 6] was 16% and 18% and the “Population Healthy Nuclei (%)” value [1, 6] was 47% and 57%. For the same molecule, the “Population Hoechst High Intensity Objects (%)” value [1, 6] was 0%, the “Population Membrane Permeable-Phenotype (%)” value [1, 6] was 8% and 17% and the “Population Mitochondria Different-Phenotype (%)” value [1, 6] was 7% and 4%. For the same molecule, the “Population Mitotic Cells (%)” value [1, 6] was 36% and 62%, the “Population Normal (%)” value [1, 6] was 100% and 99% and the “Population Pyknosed Nuclei (%)” value [1, 6] was 35% and 24%. For the same molecule, the “Population Tubulin-Different-Phenotype (%)” value [1, 6] was 65% and 56%, the “Total Cell Count” value [1, 6] was 145 and 143 and the “Population Apoptotic (%)” value [1, 7] was 75% and 69%. For the same molecule, the “Population Fragmented Nuclei (%)” value [1, 7] was 10% and 13%, the “Population Healthy Nuclei (%)” value [1, 7] was 60% and 54% and the “Population Hoechst High Intensity Objects (%)” value [1, 7] was 0%. For the same molecule, the “Population Membrane Permeable-Phenotype (%)” value [1, 7] was 15% and 14%, the “Population Mitochondria Different-Phenotype (%)” value [1, 7] was 0% and 2% and the “Population Mitotic Cells (%)” value [1, 7] was 24% and 30%. For the same molecule, the “Population Normal (%)” value [1, 7] was 100% and 99%, the “Population Pyknosed Nuclei (%)” value [1, 7] was 28% and 31% and the “Population Tubulin-Different-Phenotype (%)” value [1, 7] was 32% and 24%. For the same molecule, the “Total Cell Count” value [1, 7] was 128 and 175, the “Population Apoptotic (%)” value [1, 8] was 71% and 78% and the “Population Fragmented Nuclei (%)” value [1, 8] was 25% and 16%. For the same molecule, the “Population Healthy Nuclei (%)” value [1, 8] was 46% and 54%, the “Population Hoechst High Intensity Objects (%)” value [1, 8] was 1% and 0% and the “Population Membrane Permeable-Phenotype (%)” value [1, 8] was 16% and 26%. The “Population Mitochondria Different-Phenotype (%)” value [1, 8] was 4%, the “Population Mitotic Cells (%)” value [1, 8] was 28% and 21% and the “Population Normal (%)” value [1, 8] was 98% and 99%. For the same molecule, the “Population Pyknosed Nuclei (%)” value [1, 8] was 27% and 28%, the “Population Tubulin-Different-Phenotype (%)” value [1, 8] was 69% and 80% and the “Total Cell Count” value [1, 8] was 143 and 134. The “Population Apoptotic (%)” value [2, 3] was 40% and 48%, the “Population Fragmented Nuclei (%)” value [2, 3] was 4% and 3% and the “Population Healthy Nuclei (%)” value [2, 3] was 83% and 82%. The “Population Hoechst High Intensity Objects (%)” value [2, 3] was 7% and 5%, the “Population Membrane Permeable-Phenotype (%)” value [2, 3] was 3% and 4% and the “Population Mitochondria Different-Phenotype (%)” value [2, 3] was 15% and 22%. For the same molecule, the “Population Mitotic Cells (%)” value [2, 3] was 59% and 51%, the “Population Normal (%)” value [2, 3] was 92% and 94% and the “Population Pyknosed Nuclei (%)” value [2, 3] was 11% and 14%. The “Population Tubulin-Different-Phenotype (%)” value [2, 3] was 56%, the “Total Cell Count” value [2, 3] was 740 and 522 and the “Population Apoptotic (%)” value [2, 4] was 57% and 54%. For the same molecule, the “Population Fragmented Nuclei (%)” value [2, 4] was 3% and 5%, the “Population Healthy Nuclei (%)” value [2, 4] was 83% and 81% and the “Population Hoechst High Intensity Objects (%)” value [2, 4] was 10% and 15%. For the same molecule, the “Population Membrane Permeable-Phenotype (%)” value [2, 4] was 4% and 3%, the “Population Mitochondria Different-Phenotype (%)” value [2, 4] was 49% and 42% and the “Population Mitotic Cells (%)” value [2, 4] was 42% and 45%. For the same molecule, the “Population Normal (%)” value [2, 4] was 89% and 84%, the “Population Pyknosed Nuclei (%)” value [2, 4] was 12% and the “Population Tubulin-Different-Phenotype (%)” value [2, 4] was 86% and 81%. For the same molecule, the “Total Cell Count” value [2, 4] was 426 and 429, the “Population Apoptotic (%)” value [2, 5] was 39% and 56% and the “Population Fragmented Nuclei (%)” value [2, 5] was 8% and 4%. The “Population Healthy Nuclei (%)” value [2, 5] was 83% and 85%.

— ChEMBL document CHEMBL5303300, “EUbOPEN Chemogenomics Library - Multiplex” (2023)
